In paper PMC2796831 (Integrative biology : quantitative biosciences from nano to …, 2009):
Numbered stars: 1 amine (or outer) side, 2 acyl side, 3 side chain; on linkers, the order of the positions; unused ones are H or OH. Square brackets hold non-standard residues; d marks the D form. Peptide text beside a SMILES is read from it. * marks the point of attachment. X1 = CCN1C(=CC=CC=CC2=[N+](CCCCCC(=O)NCCN3C(=O)CC(*)C3=O)c3ccc(S(=O)(=O)[O-])cc3C2(C)C)C(C)(C)c2cc(S(=O)(=O)O)ccc21; Suc = O=C(CCC(=O)[*:2])[*:1]; Ahx = NCCCCCC(=O)O

Assays:
HT1080 xenografted mice = experiment: Confocal imaging of live mouse tissues after IV injection; format: in vivo; conditions: for Nuclear uptake in live tumor and tissues: 10 nmol IV, confocal stacks of live tissue, 30 minutes and 6 hours
Procedure, shortened: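 Xenografted HT1080 nude mice got 10 nmol Cy5-labelled peptide IV. Five minutes before sacrifice at 30 min or 6 h, they received IV Hoechst 33342 (250 µg) and rhodamine dextran (800 µg) to mark nuclei and blood pool. Organs were held on ice in HBSS and imaged unfixed by confocal microscopy within 30 min, as 3D stacks 5–60 µm deep. Excitation was 630, 405 and 535 nm.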

Biodistribution = format: in vivo, mice; conditions: for Time for blood Cy5 fluorescence to decline to the same level: 10 nmol IV, blood from tail artery, average of three mice (Fig. 3B)
Procedure, shortened: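 Athymic nude mice carried HT1080 xenografts from 2 million cells injected into the mammary fat pad 5–7 days earlier. Each received 10 nmol Cy5-labelled peptide into the tail vein. Tail-artery blood in capillaries was imaged for Cy5 (640 nm excitation, 700 nm emission). At 30 min and 6 h, organ pieces were homogenised in 10 mM Tris pH 7.6 with 1% SDS, boiled, centrifuged and imaged frozen. Concentration came from tissue-specific spiked standard curves. SUV = (moles/g tissue)/(moles injected/body weight).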

naïve athymic nude mice = experiment: Acute toxicity of unlabeled peptides after IV injection; format: in vivo; conditions: 5 µmol/kg IV, isoflurane anesthesia, unlabeled peptide
[1] = 10 nmol injection, assuming 20–25g mouse
[2] = athymic nude, mouse, kidney, iv, 10 nmol
[3] = athymic nude, mouse, liver, iv, 10 nmol
[4] = athymic nude, mouse, tumor, iv, 10 nmol

CCN1C(=CC=CC=CC2=[N+](CCCCCC(=O)NCCN3C(=O)CC(SC[C@@H](NC(=O)[C@@H](CCCNC(=N)N)NC(=O)[C@@H](CCCNC(=N)N)NC(=O)[C@@H](CCCNC(=N)N)NC(=O)[C@@H](CCCNC(=N)N)NC(=O)[C@@H](CCCNC(=N)N)NC(=O)[C@@H](CCCNC(=N)N)NC(=O)[C@@H](CCCNC(=N)N)NC(=O)[C@@H](CCCNC(=N)N)NC(=O)[C@@H](CCCNC(=N)N)NC(=O)CNC(=O)[C@H](C)NC(=O)[C@H](CC(C)C)NC(=O)CNC(=O)[C@H](CC(C)C)NC(=O)[C@@H]4CCCN4C(=O)CCCCCNC(=O)[C@@H](CCC(=O)O)NC(=O)[C@@H](CCC(=O)O)NC(=O)[C@@H](CCC(=O)O)NC(=O)[C@@H](CCC(=O)O)NC(=O)[C@@H](CCC(=O)O)NC(=O)[C@@H](CCC(=O)O)NC(=O)[C@@H](CCC(=O)O)NC(=O)[C@@H](CCC(=O)O)NC(=O)CCC(=O)O)C(N)=O)C3=O)c3ccc(S(=O)(=O)[O-])cc3C2(C)C)C(C)(C)c2cc(S(=O)(=O)O)ccc21 (stereo partly drawn) [ACPP, succinyl-e8-(x)-PLGLAG-r9-c(Cy5)-NH2] (Suc-[dE][dE][dE][dE][dE][dE][dE][dE][Ahx]PLGLAG[dR][dR][dR][dR][dR][dR][dR][dR][dR][dC](X1)-NH2)
Nuclear uptake in live tumor and tissues (HT1080 xenografted mice): below the detection limit | Nuclear uptake in live tissues at 10 times the usual dose (HT1080 xenografted mice; 100 nmol or 5 µmol/kg IV, one mouse): no detectable nuclear uptake in any tissue | Tumor fluorescence signal (confocal) compared with CPP (HT1080 xenografted mice; HT1080 tumors, 30 minutes and 6 hours after 10 nmol IV (Fig. 5A, B)): about four times higher | Time for blood Cy5 fluorescence to decline to the same level (Biodistribution): 30 min | Final peptide concentration in kidney based on SUV (Biodistribution; [1]): 8 to 17 µmol/kg | Tumor SUV compared with CPP (Biodistribution; 30 minutes after 10 nmol IV, HT1080 tumor homogenate, n=4 ACPP, n=3 CPP): slightly but not significantly greater | Tumor uptake (SUV) relative to muscle (Biodistribution; 6 hours after 10 nmol IV, HT1080 tumor): roughly 4 fold | tissue uptake dose at 0.5 h (Biodistribution; [2]): 28 %ID | tissue uptake dose at 6 h (Biodistribution; [2]): 48 %ID | tissue uptake dose at 0.5 h (Biodistribution; [3]): 21 %ID | tissue uptake dose at 6 h (Biodistribution; [3]): 33 %ID | SUV at 6 h (Biodistribution; [4]): 174 SUV | tissue uptake at 6 h (Biodistribution; [4]): 1.7 %ID/g | Acute effect (naïve athymic nude mice): no acute effect

CCN1C(=CC=CC=CC2=[N+](CCCCCC(=O)NCCN3C(=O)CC(SC[C@@H](NC(=O)[C@@H](CCCNC(=N)N)NC(=O)[C@@H](CCCNC(=N)N)NC(=O)[C@@H](CCCNC(=N)N)NC(=O)[C@@H](CCCNC(=N)N)NC(=O)[C@@H](CCCNC(=N)N)NC(=O)[C@@H](CCCNC(=N)N)NC(=O)[C@@H](CCCNC(=N)N)NC(=O)[C@@H](CCCNC(=N)N)NC(=O)[C@H](N)CCCNC(=N)N)C(N)=O)C3=O)c3ccc(S(=O)(=O)[O-])cc3C2(C)C)C(C)(C)c2cc(S(=O)(=O)O)ccc21 (stereo partly drawn) [CPP, r9-c(Cy5)-NH2]
Nuclear uptake in live tumor and tissues (HT1080 xenografted mice): below the detection limit | Time for blood Cy5 fluorescence to decline to the same level (Biodistribution): 3 min | Final peptide concentration in liver based on SUV (Biodistribution; [1]): 8 to 17 µmol/kg | tissue uptake dose at 0.5 h (Biodistribution; [2]): 8 %ID | tissue uptake dose at 6 h (Biodistribution; [2]): 9 %ID | tissue uptake dose at 0.5 h (Biodistribution; [3]): 90 %ID | tissue uptake dose at 6 h (Biodistribution; [3]): 84 %ID
